Measurements collected from several papers.
Each line is one published result; the experiments were not run side by side.
ERBB2: Receptor tyrosine-protein kinase erbB-2 (ERBB2, Homo sapiens, UniProt P04626)

| SMILES | target | assay | setting | endpoint | result |
| --- | --- | --- | --- | --- | --- |
| CN(C)C/C=C/C(=O)Nc1cc2c(Nc3ccc(F)c(Cl)c3)ncnc2cc1O[C@H]1CCOC1 | ERBB2 | cell-free assay, competition with immobilised ligand | 10 µM | inhibition | ~100% |
| C=CC(=O)N1CCC(COCC(=O)N2CCN(c3nc(-c4cnc(N)nc4C(F)F)nc(N4CCOC[C@@H]4C)n3)CC2)CC1 | Mitogen-activated protein kinase kinase kinase 2 (MAP3K2, Homo sapiens, UniProt Q9Y2U5) | binding, competition with immobilised ligand | 1 µM | remaining binding | 97% |
| CCc1nn(C)c2nc(-c3ccc(C(=O)O)cc3)nc(NCc3ccc(F)cc3)c12 | cGMP-dependent 3',5'-cyclic phosphodiesterase (PDE2A, Homo sapiens, UniProt O00408) | enzyme activity, inhibitor, radiometric | 10 µM | inhibition | 35.7% |
| COc1cc(-c2cncc3c2CN(C)Cc2cc(N4CCNCC4)ccc2-3)cc(OC)c1OC | ERBB2 | enzyme activity, inhibitor | 1 µM | remaining activity | 106% |
| Cc1cc([C@@H](C)Nc2ccccc2C(=O)O)c2nc(N3CCC(F)(F)CC3)c(C#N)c(=O)n2c1 | Tyrosine-protein kinase ABL1, phosphorylated (ABL1, Homo sapiens, UniProt P00519) | binding, competition with immobilised ligand | 1 µM | remaining binding | 100% |
| O=C(O)CNc1cccc(CN(Cc2ccc(-n3cccn3)cc2)S(=O)(=O)c2cccnc2)n1 | Carbonic anhydrase 1 (CA1, Homo sapiens, UniProt P00915) | enzyme activity, inhibitor | 10 µM | inhibition | 0% |
| CNc1ncc2c(/C=C/C(=O)N3CCC(OC)CC3)nn(Cc3cccc(C(F)(F)F)c3)c2n1 | Tyrosine-protein kinase ABL1 (ABL1, Homo sapiens, UniProt P00519) | enzyme activity, inhibitor, radiometric | 1 µM | remaining activity | 92% |
| C=CC(=O)N1CCCN(C(=O)c2cc(Sc3cnc(NC(=O)C4CC4)s3)c(C)cc2OC)C[C@H]1C | Tyrosine-protein kinase ITK/TSK (ITK, Homo sapiens, UniProt Q08881) | enzyme activity, inhibitor | 1 µM | inhibition | > 95% |
| CC(C)OC(=O)CNc1cccc(CN(Cc2ccc(-n3cccn3)cc2)S(=O)(=O)c2cccnc2)n1 | Alpha-2A adrenergic receptor (ADRA2A, Homo sapiens, UniProt P08913) | ligand displacement, radioligand | 10 µM | inhibition | 4% |
| O=C(COP(=O)(O)O)[C@@H](O)[C@H](O)[C@H](O)COP(=O)(O)O | Son of sevenless homolog 1 (SOS1, Homo sapiens, UniProt Q07889) | thermal stability | 5 mM, lysate | ΔTm | -6.2 °C |
